Hits are enriched below; roughly 5.1% of the tested compounds scored in any of these assays.
STAT3 blocker: inhibitors of IL-6 induced STAT3 signaling. inhibition, % at 5.5 µM. U3A cells, IL-6 STAT3-luciferase reporter, luminescence; host cell line lacks STAT1. AID 862. 190,000 tested, 0.89% active;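 active = inhibition above the mean inhibition across all screened compounds plus 3 SD, cut at about 44% in these data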;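 note: 0% = DMSO only wells and 100% = 100 µM nifuroxazide control wells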
NF-kB neuron act: raises NF-kB expression in human neuronal cells; NF-kB reporter expression; hits give high values; fold change at 12.5 µM; 190,000 tested, 1.6% active; in the data active = fold change above about 3.3
STAT3 act: increases IL-6 driven STAT3 reporter signal. 190,000 tested, 0.91% active. U3A cells, IL-6 STAT3-luciferase reporter, luminescence; 100% = signal with IL-6 EC80 alone. activation (% of control), % at 5.6 µM;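 active = activation above the screen-wide mean of compound activation plus 3 SD, cut at about 130% in these data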;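 note: 0% = background luminescence of wells with medium and substrate only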
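Assay system – human STAT1-deficient U3A cells with stable STAT3-luciferase reporter · Also added – IL-6 (33 ng/mL) · Schedule – compound 1 h, then IL-6 6 h at 37 °C · Technique – reporter luminescence signal · Evaluation – % activation versus median of IL-6-stimulated wells · Benchmarks – IL-6-only wells as 100% reference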
STAT1 inh: inhibitors of IFN-gamma induced STAT1 signaling. inhibition, % at 5.5 µM. NIH 3T3 STAT1-luciferase reporter, luminescence. 200,000 tested, 0.35% active;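 active = inhibition above a set limit, the mean inhibition across all tested compounds plus 3 SD, cut at about 34% in these data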;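 note: 0% = IFN-gamma with DMSO and 100% = IFN-gamma with 300 µM nifuroxazide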
STAT1 activator: increases IFN-gamma driven STAT1 reporter signal; NIH 3T3 STAT1-luciferase reporter, luminescence; 100% = IFN-gamma alone, no compound; activation (% of control), % at 5.5 µM; 200,000 tested, 2.6% active; AID 932;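 active = activation above the screen-wide mean activation plus 3 SD, cut at about 130% in these data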;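 note: raw ratio to IFN-gamma control signal so 100% means no change and 0% no light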
APP 5'UTR act: APP 5'UTR luciferase reporter activation; 190,000 tested, 1% active; activation, % at 2 µM; AID 1276; SH-SY5Y APP 5'UTR luciferase reporter, luminescence; zero percent = DMSO vehicle wells;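 active = activation above a set limit, based on mean plus 3 SD of controls, cut at about 140% in these data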
STAT1 act conf: confirmation of STAT1 signaling activators; shares compounds with STAT1 activator; activation (% of control), % at 5.7 µM; NIH 3T3 STAT1-luciferase reporter, IFN-gamma potentiation, luminescence; 100% = IFN-gamma EC80 alone, no compound; 1,200 tested, 97% active; AID 1262;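 active = activation above a set limit carried over from the earlier primary STAT1 screen, cut at about 140% in these data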;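 note: simple ratio to median IFN-gamma plus DMSO wells so 0% means no light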
NFkB act: activates NF-kappaB, counter-screen to STAT1 activators; activation (% of control), % at 5.7 µM; shares compounds with STAT1 activator; AID 1306; 1,200 tested, 43% active; HEK293T NF-kB luciferase reporter, TNF-alpha stimulated, luminescence; 100% = TNF-alpha with vehicle only;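 active = activation above the mean of solvent-only control wells plus 3 SD, set per campaign, cut at about 130% in these data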;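 note: TNF-alpha given at a submaximal dose yielding about 80% of full reporter signal; values are well signal over median control so 100% means no change and 0% no light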
STAT3 act 2: human STAT3 activation in STAT1 activator counter-screen; shares compounds with STAT1 activator; activation (% of control), % at 5.7 µM; 1,200 tested, 46% active; U3A cells STAT3-luciferase reporter, IL-6, luminescence; cells lack STAT1; 100 = IL-6 alone, no compound effect;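 active = activation above the solvent-only control well mean plus 3 SD, set per plate batch, cut at about 110% in these data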;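 note: 0% = no luminescence and 100% = median IL-6 plus DMSO wells; higher means more STAT3 reporter activation so hits are non-selective activators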
The depositor's hits bear a star; . = no result shown.

SMILES	STAT3 blocker	NF-kB neuron act	STAT3 act	STAT1 inh	STAT1 activator	APP 5'UTR act	STAT1 act conf	NFkB act	STAT3 act 2
CCOCc1nnc(NC(=O)c2cc(OC)cc(OC)c2)s1	-1	1.2	103	-6	104	8	.	.	.
CCOCC(=O)Nc1nc2ccc(OCC)cc2s1	28	2.8	78	-56	152*	84	167*	125	101
c1ccc(CSCc2cn3ccccc3n2)cc1	5	5.1*	97	-59	153*	105	168*	132	111*
Cc1nc(-c2ccccc2)nc(Cl)c1Cl	2	1.1	100	9	91	8	.	.	.
CCOc1ccc2nc(SCC#N)c(C#N)cc2c1	25	1.7	82	-71	165*	19	166*	111	86
Fc1cccc2sc(Nc3nc4cc5c(cc4s3)OCO5)nc12	-18	3.5*	115	-84	175*	139*	213*	141*	125*
O=C(c1ccccc1)N1CCc2ccccc21	7	1	95	6	95	-6	.	.	.
C#Cc1ccc(CN2CCN(Cc3ccsc3)C(CCO)C2)cc1 (stereo not drawn)	5	1	99	6	93	-8	.	.	.
N/C(=N\OC(=O)c1cccs1)c1ccccc1	-9	1.9	106	-63	156*	83	161*	129	105
CCOC(=O)c1cc2occc2n1CC(=O)N1CCOCC1	15	1.1	92	0	101	10	.	.	.
O=C(CCS(=O)(=O)c1ccccc1)Nc1ccc(-c2nc3ccccc3s2)cc1	43	7.2*	65	-71	165*	170*	240*	113	89
O=C(O)c1ccccc1C(=O)Nc1ccc(-c2csc(-c3ccccc3)n2)cc1	4	1.7	98	-64	157*	60	141*	123	100
COc1ccc(Cl)cc1-c1nc(-c2ccncc2)no1	6	1.2	97	-11	105	-7	.	.	.
Cc1ccc(Nc2n[nH]c(C)c2[N+](=O)[O-])cc1C	-12	7.7*	110	-100	191*	210*	239*	147*	117*
Cc1ccc(OCc2ccc(Br)cc2)c([N+](=O)[O-])n1	0	3.8*	109	-58	154*	156*	175*	141*	118*
CN(C)c1ccc(/C=N/NC(=O)c2ccco2)cc1	9	5.6*	93	-67	160*	110	174*	114	105
CCCN(CCC)c1ncnc2c1cnn2-c1ccc(OC)cc1	25	2.1	78	-67	162*	137*	249*	145*	105
Cc1nc2[nH]onc2c2nccc(=O)c12	0	1.2	102	4	96	-4	.	.	.
CCOC(=O)CC1C(=O)NCCN1C(=O)c1ccc(F)cc1F (stereo not drawn)	-4	1.1	107	-4	103	3	.	.	.
CC(=O)n1cc(-c2ccncc2)c2ccccc21	10	0.86	92	-5	105	-46	.	.	.
Clc1ccc(-n2ncc3c(NCC4CCCO4)ncnc32)cc1 (stereo not drawn)	18	3.4*	85	-66	163*	156*	254*	133	110
Cc1ccc(-n2nnc(-c3cc4ccccc4nc3Cl)n2)cc1	.	1.7	.	12	90	5	.	.	.
O=C(CN1CCCC1)N1CCCc2c1c(=O)oc1ccc(OCc3ccccc3)cc21	5	0.76	98	2	98	-5	.	.	.
O=C(Nc1ccc(C(=O)N2CCCC2)cc1)c1ccccc1F	3	1.6	101	-12	111	22	.	.	.
Brc1cccc2sc(N3CCN(c4ccccc4)CC3)nc12	9	1.1	102	-21	117	14	.	.	.
SMILES	STAT3 blocker	NF-kB neuron act	STAT3 act	STAT1 inh	STAT1 activator	APP 5'UTR act	STAT1 act conf	NFkB act	STAT3 act 2
O=C(c1ccccc1)c1cnc(Nc2ccccc2Cl)s1	-6	7.3*	106	-69	162*	174*	214*	135*	113*
Cn1nc(C(=O)Nc2ccc(S(=O)(=O)N3CCCCC3)cc2)ccc1=O	9	0.79	96	15	86	-3	.	.	.
Cc1cc(C(=O)Nc2ccccc2)oc1C	15	3.5*	91	-60	155*	98	170*	136*	110
Cc1cc(C)n(-c2nnc(C)n2/N=C/c2ccccc2F)n1	-3	1.2	103	4	95	6	.	.	.
CCCCNC(=S)N1CCn2cccc2C1c1ccc(F)cc1 (stereo not drawn)	4	0.99	99	2	98	-14	.	.	.
CCOc1ccc2nc(N3CCCCCC3)sc2c1	29	7.2*	76	-98	191*	194*	246*	144*	106
CC(=O)N1CCCc2cc(S(=O)(=O)Nc3ccc4c(c3)OCO4)ccc21	.	1	.	.	.	.	.	.	.
COC(=O)c1c(C)[nH]c(C(=O)OCc2ccc(F)cc2)c1C	13	2.7	93	-57	152*	68	163*	125	103
CC1CC(C)CN(CC(O)COCCOc2ccc(Br)cc2)C1 (stereo not drawn)	0	1.1	98	-5	104	2	.	.	.
CC(C)(C)c1ccc(OCCn2ccccc2=O)cc1	9	5.5*	94	-82	177*	115	197*	128	117*
CCCN1CCN(C(=O)c2nn(-c3ccc(OC)cc3)c(=O)c3c2c2ccccc2n3C)CC1	6	1.2	106	-7	105	38	.	.	.
N/C(=N\OC(=O)CCCOc1ccc(Cl)cc1Cl)c1ccccn1	9	1	99	3	96	-12	.	.	.
O=C(Nc1ccc2c(c1)Cc1ccccc1-2)c1cccnc1	15	2.5	93	-58	151*	69	143*	117	91
CC(C)NC(=O)NC(=O)COc1ccc(Br)cc1Br	20	5.1*	83	-88	179*	203*	235*	123	101
